These results are taken from ChEMBL document CHEMBL4130443, “Targeting breast cancer stem cells by novel HDAC3-selective inhibitors” (Eur J Med Chem, 2017).

One data set deals with Histone deacetylase 1 (Homo sapiens, UniProt Q13547). Description: Inhibition of human HDAC1 using p53 (379 to 382 residues) derived fluorogenic peptide RHKKAc.
For data set [1], the target named is Histone deacetylase 3/Nuclear receptor corepressor 2 (HDAC3/NCoR2) (Homo sapiens, UniProt O15379). Description: Inhibition of human HDAC3/NCOR2 using p53 (379 to 382 residues) derived fluorogenic peptide RHKKAc. The class given is protein-complex assay.
For data set [2], the target named is Histone deacetylase 5 (Homo sapiens) (UniProt Q9UQL6). Description: Inhibition of human HDAC5 at 1 uM using Boc-Lys(trifluoroacetyl)-AMC substrate. A digest of the protocol:
(§1)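 Isoform profiling run by a commercial vendor with compounds at 1 µM. Values are percent inhibition, each the average of two determinations.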

Data set [3] has as its target T1, Protein deacetylase HDAC6 (Homo sapiens) (UniProt Q9UBN7).
T1 sequence (whole entry): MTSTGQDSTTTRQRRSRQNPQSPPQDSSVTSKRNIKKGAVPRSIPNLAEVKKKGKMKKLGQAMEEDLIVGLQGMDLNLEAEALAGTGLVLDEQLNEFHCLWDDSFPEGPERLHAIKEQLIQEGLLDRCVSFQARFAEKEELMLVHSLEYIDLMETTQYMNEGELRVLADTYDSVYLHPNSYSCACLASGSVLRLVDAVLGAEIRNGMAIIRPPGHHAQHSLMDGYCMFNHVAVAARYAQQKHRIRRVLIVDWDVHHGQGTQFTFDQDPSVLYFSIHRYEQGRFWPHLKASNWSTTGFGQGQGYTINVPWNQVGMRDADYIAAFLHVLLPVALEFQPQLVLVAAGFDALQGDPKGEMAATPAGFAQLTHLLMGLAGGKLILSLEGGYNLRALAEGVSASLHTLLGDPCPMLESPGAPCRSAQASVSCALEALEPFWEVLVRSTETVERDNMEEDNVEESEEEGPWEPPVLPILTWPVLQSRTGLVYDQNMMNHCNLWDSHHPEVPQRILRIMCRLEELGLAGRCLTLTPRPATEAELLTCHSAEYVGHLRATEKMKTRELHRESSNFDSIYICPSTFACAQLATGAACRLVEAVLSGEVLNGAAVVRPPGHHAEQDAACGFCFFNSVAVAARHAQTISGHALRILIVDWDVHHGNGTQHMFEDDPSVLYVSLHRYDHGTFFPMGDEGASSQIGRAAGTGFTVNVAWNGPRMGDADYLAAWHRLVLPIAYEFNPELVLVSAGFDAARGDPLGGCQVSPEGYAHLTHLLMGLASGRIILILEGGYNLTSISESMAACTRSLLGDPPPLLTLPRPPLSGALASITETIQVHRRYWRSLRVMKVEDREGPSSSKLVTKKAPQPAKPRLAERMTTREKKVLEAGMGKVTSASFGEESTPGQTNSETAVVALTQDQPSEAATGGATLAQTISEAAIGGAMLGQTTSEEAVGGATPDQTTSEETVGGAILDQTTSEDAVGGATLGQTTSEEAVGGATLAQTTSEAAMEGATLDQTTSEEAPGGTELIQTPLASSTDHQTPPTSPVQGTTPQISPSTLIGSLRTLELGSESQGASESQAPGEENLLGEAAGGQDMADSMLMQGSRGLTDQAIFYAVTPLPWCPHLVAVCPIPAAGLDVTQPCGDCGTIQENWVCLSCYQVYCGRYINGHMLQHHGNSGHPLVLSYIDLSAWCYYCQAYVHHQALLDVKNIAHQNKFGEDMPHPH
Description: Inhibition of human HDAC6 at 1 uM using p53 (379 to 382 residues) derived fluorogenic peptide RHKKAc. A digest of the protocol: as §1

Data set [4] has as its system MDA-MB-231. Kind of data set: Cytotoxicity in human MDA-MB-231 cells assessed as reduction in cell viability incubated for 24 to 72 hrs by MTT assay. The data set is classed as functional, cell-based. A digest of the protocol:
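MDA-MB-231 seeded 5,000 cells/well with 10% FBS, left overnight, then exposed to agents in 5% FBS for 24, 48 and 72 h. MTT added for 1 h, dye dissolved in DMSO, absorbance at 560 nm. Viability given as percent of the matching vehicle-treated control. N = 6.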
A general note: Tetrazolium dyes change colour on reduction, which living cells bring about.

Data set [5] concerns MDA-MB-231. Kind of data set: Growth inhibition of human MDA-MB-231 cells incubated for 48 to 72 hrs by crystal violet staining based assay. The class given is functional, cell-based. A digest of the protocol:
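Cells plated at 5000/well and left overnight, then treated in 5% FBS for 24, 48 and 72 h. Washed with PBS, stained 20 min with 0.5% crystal violet in 20% methanol, stain solubilized in 2% SDS, absorbance read at 550. Growth inhibition calculated as (1-Nt/Nc) x 100 against vehicle wells. N = 6.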

The subject of data set [6] is MDA-MB-231. Kind of data set: Inhibition of colony formation of human MDA-MB-231 cells incubated for 48 hrs by crystal violet staining based assay. The following applies: MDA-MB-231, 48 h.
In data set [7] the test system is MDA-MB-231. Description: Inhibition of mammosphere formation of human MDA-MB-231 cells incubated for 7 days. The following applies: MDA-MB-231, 168 h.
Data set [8] has as its target Histone deacetylase 3 (Homo sapiens) (UniProt O15379). Description: Inhibition of HDAC3 in human MDA-MB-231 cells assessed as reduction in Akt phosphorylation at 0.5 to 5 uM by immunoblotting. The class given is cell-based. The method in brief: (§2)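 Monolayer cells treated in 5% FBS at graded concentrations. Lysed in SDS/EDTA/Tris pH 8.1 buffer, equal protein immunoblotted with primary antibodies 1:1000 overnight at 4°C. Detected by ECL for phospho-Akt, β-catenin and histone H3 pan/H3K9 acetylation.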
A general note: A western blot detects proteins with antibodies after separation by electrophoresis.

The target is the same in data set [9]. Kind of data set: Inhibition of HDAC3 in human MDA-MB-231 cells assessed as reduction in beta-catenin expression at 0.5 to 5 uM by immunoblotting. The data set is classed as cell-based. A digest of the protocol: as §2
For data set [10] the target is unchanged. Kind of data set: Inhibition of HDAC3 in human MDA-MB-231 cells assessed as increase in histone H3 acetylation at 0.5 to 5 uM by immunoblotting. The class given is cell-based. The method in brief: as §2
The test system of data set [11] is MDA-MB-231. Description: Effect on beta-catenin mRNA expression in human MDA-MB-231 cells at 0.5 to 5 uM by RT-PCR method. The class given is cell-based. The following applies: mda-mb-231, 5 µM. A digest of the protocol: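 Monolayer cells treated at graded concentrations. Total RNA isolated with TRIzol. β-catenin mRNA assessed by RT-PCR with β-actin as reference.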

The subject of data set [12] is MDA-MB-231. Description: Inhibition of cancer stem cell subpopulation of human MDA-MB-231 cells assessed as CD44+/CD24low subpopulation level at 0.1 to 5 uM by flow cytometry. The data set is classed as functional, cell-based. The method in brief:
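Cells exposed to DMSO or compound at graded concentrations, then harvested and washed in stain buffer. Stained with FITC- or phycoerythrin-conjugated anti-CD44 and anti-CD24 for 30 min on ice in the dark, resuspended in PBS, and CD44+/CD24low fraction read by flow cytometry.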
For orientation: Flow cytometry measures light scatter and fluorescence of single cells or particles in a stream.

Data set [13] relates to MDA-MB-231. Kind of data set: Inhibition of tumorogenicity of human MDA-MB-231 cells xenografted in NOD/SCID mouse injected with cells pretreated with 5 uM compound for 48 hrs assessed as reduction in tumor incidence at 100 mg/kg, po dosed via gavage once daily starting on day 2 post injection and continuing through day 12. The class given is functional, organism-based. A digest of the protocol: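 Cells pretreated 48 h with 5 µM compound or DMSO, trypsinized and injected at 50,000 cells/0.1 ml in 50% Matrigel into the left 4th inguinal mammary fat pad of female NOD/SCID mice (N = 10 per group). Dosed 100 mg/kg by oral gavage once daily in 0.5% methylcellulose/0.1% Tween 80 in water. Caliper volume = (width² x length) x 0.52. Incidence by log-rank test, volume at day 27 by t-test.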

The source made the active and inactive calls. The calls are words filed in the database; no cut-off is given here. Where only a bound is given, the exact number is not on record here.

Chain of Histone deacetylase 3 (Homo sapiens) (O15379 whole entry): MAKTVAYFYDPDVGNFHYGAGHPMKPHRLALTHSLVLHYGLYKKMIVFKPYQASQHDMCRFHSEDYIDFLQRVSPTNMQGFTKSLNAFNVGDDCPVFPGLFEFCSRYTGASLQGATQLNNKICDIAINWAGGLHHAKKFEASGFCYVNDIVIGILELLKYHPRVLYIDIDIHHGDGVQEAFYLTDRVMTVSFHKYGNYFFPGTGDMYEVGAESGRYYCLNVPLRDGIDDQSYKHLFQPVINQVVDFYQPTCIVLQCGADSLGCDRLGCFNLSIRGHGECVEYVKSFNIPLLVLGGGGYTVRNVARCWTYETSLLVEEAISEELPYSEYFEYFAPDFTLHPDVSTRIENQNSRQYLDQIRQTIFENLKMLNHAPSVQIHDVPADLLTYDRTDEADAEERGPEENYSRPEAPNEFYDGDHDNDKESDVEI
Chain of Histone deacetylase 3/Nuclear receptor corepressor 2 (HDAC3/NCoR2) (O15379 whole entry, the tested form may be a part): as the sequence (O15379 whole entry) above
Chain of Histone deacetylase 3/Nuclear receptor corepressor 2 (HDAC3/NCoR2) (Q9Y618 whole entry, further chain, the tested form may be a part): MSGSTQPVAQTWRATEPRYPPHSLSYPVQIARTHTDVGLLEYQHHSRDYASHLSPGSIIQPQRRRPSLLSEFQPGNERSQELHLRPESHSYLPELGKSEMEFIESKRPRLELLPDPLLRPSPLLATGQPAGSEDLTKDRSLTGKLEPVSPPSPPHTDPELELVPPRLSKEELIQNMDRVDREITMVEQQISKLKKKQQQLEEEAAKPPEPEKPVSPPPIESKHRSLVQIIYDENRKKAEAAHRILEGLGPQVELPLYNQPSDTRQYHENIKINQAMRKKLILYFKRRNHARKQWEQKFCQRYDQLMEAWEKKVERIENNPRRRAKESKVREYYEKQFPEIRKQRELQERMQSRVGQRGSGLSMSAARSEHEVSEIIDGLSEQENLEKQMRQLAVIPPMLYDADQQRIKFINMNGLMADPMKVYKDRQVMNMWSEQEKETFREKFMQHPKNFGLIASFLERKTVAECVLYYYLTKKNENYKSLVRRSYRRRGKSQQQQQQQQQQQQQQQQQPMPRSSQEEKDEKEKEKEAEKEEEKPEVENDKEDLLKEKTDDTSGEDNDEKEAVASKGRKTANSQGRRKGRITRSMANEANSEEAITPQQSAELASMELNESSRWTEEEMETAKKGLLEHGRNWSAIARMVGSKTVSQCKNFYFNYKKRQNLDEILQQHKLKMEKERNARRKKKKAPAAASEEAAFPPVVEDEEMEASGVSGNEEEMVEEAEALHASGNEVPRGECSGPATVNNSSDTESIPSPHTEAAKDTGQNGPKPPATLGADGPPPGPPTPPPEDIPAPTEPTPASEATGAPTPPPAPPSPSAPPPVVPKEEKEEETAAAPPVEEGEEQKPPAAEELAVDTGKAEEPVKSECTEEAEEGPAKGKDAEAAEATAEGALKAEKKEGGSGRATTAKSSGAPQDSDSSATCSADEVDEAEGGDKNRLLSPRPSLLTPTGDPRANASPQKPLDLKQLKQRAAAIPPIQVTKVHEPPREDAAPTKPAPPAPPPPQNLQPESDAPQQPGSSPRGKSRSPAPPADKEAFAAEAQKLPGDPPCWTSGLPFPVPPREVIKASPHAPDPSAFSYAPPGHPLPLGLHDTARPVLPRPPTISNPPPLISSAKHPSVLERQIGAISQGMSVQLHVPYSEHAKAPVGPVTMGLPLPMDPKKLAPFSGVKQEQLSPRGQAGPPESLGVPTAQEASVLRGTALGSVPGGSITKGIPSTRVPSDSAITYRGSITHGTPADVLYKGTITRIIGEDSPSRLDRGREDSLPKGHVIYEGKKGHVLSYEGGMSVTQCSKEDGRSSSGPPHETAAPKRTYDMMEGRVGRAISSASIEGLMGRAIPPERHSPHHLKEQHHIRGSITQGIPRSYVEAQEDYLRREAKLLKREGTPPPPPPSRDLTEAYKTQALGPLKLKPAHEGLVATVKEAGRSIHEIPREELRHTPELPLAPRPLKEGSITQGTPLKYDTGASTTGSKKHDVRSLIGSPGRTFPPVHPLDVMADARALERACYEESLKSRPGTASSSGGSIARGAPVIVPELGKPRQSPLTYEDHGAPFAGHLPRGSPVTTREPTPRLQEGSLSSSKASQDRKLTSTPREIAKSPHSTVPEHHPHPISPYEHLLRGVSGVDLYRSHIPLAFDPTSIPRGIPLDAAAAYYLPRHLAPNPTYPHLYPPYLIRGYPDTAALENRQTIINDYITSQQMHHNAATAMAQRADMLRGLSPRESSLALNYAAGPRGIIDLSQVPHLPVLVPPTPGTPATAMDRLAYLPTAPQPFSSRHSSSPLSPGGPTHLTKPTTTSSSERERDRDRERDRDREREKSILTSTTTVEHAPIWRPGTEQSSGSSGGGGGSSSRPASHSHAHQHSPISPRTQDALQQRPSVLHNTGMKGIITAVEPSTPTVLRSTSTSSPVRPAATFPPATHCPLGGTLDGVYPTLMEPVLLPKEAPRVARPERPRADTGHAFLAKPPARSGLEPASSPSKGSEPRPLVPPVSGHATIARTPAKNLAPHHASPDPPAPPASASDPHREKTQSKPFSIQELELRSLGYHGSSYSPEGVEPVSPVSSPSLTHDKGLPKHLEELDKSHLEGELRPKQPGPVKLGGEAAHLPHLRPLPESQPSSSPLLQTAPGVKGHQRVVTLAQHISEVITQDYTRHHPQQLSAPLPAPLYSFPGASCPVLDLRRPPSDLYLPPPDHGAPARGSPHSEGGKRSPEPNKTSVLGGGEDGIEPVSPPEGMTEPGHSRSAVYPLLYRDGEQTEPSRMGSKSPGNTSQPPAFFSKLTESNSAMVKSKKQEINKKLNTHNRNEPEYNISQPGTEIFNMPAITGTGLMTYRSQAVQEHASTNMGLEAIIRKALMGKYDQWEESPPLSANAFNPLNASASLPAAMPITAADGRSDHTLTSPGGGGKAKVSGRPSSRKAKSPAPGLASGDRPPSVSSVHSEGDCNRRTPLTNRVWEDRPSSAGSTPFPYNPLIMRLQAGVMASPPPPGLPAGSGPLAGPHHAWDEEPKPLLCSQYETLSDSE
Chain of Histone deacetylase 5 (Homo sapiens) (Q9UQL6 whole entry, canonical isoform): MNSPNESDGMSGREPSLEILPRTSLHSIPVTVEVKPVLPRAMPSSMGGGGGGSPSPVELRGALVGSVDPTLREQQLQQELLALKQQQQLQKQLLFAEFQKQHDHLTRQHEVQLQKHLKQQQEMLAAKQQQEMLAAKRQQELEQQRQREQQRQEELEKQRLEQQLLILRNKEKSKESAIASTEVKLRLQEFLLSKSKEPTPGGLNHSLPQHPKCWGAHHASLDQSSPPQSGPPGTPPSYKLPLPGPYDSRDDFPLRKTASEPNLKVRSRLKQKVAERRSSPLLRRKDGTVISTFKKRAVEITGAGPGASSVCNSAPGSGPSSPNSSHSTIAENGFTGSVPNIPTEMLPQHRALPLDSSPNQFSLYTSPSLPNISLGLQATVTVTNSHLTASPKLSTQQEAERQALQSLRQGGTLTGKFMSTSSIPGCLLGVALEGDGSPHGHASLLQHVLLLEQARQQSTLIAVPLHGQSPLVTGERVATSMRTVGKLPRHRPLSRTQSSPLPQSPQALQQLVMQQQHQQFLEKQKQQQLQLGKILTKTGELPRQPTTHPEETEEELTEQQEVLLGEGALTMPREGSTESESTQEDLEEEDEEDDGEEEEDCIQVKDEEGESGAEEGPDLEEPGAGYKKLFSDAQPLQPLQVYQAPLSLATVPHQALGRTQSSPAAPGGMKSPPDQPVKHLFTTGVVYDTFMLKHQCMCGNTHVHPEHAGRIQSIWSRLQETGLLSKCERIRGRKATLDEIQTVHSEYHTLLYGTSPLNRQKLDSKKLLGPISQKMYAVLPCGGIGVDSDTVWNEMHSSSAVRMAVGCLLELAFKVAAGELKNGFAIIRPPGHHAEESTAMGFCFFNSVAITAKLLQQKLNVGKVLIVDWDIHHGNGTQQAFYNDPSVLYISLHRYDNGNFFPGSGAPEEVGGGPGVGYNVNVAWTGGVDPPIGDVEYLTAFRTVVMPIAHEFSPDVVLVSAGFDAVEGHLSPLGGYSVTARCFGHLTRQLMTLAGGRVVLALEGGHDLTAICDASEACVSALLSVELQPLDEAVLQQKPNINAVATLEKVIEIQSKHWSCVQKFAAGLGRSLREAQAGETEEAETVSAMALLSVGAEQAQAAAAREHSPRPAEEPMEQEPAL
Chain of Histone deacetylase 1 (Q13547 whole entry, the tested form may be a part): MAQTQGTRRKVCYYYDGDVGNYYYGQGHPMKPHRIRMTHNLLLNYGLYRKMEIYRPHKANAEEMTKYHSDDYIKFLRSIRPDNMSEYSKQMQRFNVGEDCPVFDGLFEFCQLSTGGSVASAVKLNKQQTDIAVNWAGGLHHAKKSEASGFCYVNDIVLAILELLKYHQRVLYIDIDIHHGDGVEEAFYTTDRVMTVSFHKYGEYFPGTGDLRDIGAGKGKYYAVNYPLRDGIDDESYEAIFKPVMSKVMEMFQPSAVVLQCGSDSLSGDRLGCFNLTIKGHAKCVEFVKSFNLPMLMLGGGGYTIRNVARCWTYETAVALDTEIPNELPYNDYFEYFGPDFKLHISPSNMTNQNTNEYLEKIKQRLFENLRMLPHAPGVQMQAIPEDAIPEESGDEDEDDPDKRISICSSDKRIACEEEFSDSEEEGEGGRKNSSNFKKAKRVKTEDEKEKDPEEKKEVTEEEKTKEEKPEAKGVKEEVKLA

Broadly, the IC50 is the concentration that gives 50% inhibition. One may read the inhibition as how much of the control response was suppressed. Regarding `CC(C)(C(=O)Nc1ccc(C(=O)Nc2ccc(F)cc2N)cc1)c1ccccc1`, the half-inhibitory concentration (IC50) was greater than 10 µM on Histone deacetylase 1; 0.35 µM in [1]; no less than 10 µM in the data set with MDA-MB-231 [4]; no less than 10 µM in the data set on MDA-MB-231 [5]; 0.5 to 1 µM in the data set with MDA-MB-231 [6]; 0.5 to 1 µM with MDA-MB-231 [7]. In addition, the inhibition in data set [2] is 0%; in [3], 4%; in [8], “Dose-dependent effect”; in data set [9], “Dose-dependent effect”; in data set [10], “Dose-dependent effect”; in the data set on MDA-MB-231 [12] it was “Dose-dependent effect”. Moreover, the Activity result in the data set with MDA-MB-231 [11] is listed as “Non-Toxic”. In addition, in the data set on MDA-MB-231 [13], the inhibition entry was “Active”.
